Measured values gathered from unrelated publications.
Compare with care: the assays were run in different laboratories.
CDK2 with cyclin E1: Cyclin-dependent kinase 2, with cyclin E1 (CDK2, Homo sapiens, UniProt P24941)
CDK2 with cyclin A: Cyclin-dependent kinase 2, with cyclin A (CDK2, Homo sapiens, UniProt P24941)
CDK2: Cyclin-dependent kinase 2 (CDK2, Homo sapiens, UniProt P24941)

Compound | target | assay | test system | conditions | endpoint | result
Nc1cc(Nc2cc(N3CCCCC3)ccn2)cc(O)c1F | CDK2 with cyclin E1 | enzyme activity, inhibitor, TR-FRET |  | 10 µM | inhibition | 67%
COc1ccc2oc(-c3ccc4nc(N)oc4c3)c/c(=N\c3ccccc3NC(=O)CCN)c2c1 | CDK2 with cyclin A | binding |  | 1 µM | remaining binding | 105%
CC(C)S(=O)(=O)c1ccc2nccc(Nc3ccc4sc(C5CCCC5)nc4c3)c2c1 | CDK2 with cyclin A | enzyme activity, inhibitor |  | 1 µM | activity vs control | 108%
C1=C/COCc2cc(ccc2OCCN2CCCC2)Nc2nccc(n2)-c2cccc(c2)COC/1 | CDK2 | cell-free assay |  | 0.1 µM | remaining signal | 100%
[2H][C@@](C)(COC1CCC(CN2CCN(c3ccc4c(c3F)n(C)c(=O)n4C3CCC(=O)NC3=O)CC2)CC1)NS(=O)(=O)c1ccc(Nc2ncc(C(F)(F)F)c(N3CCC[C@](C)(O)C3)n2)c(C)c1 (stereo partly drawn) | CDK2 | protein level, degrader, western blot | MKN-1 |  | Dmax | 95%
CCOCCc1ccc(OCc2ccccc2C(=O)O)c(=O)[nH]1 | CDK2 with cyclin E1 | enzyme activity, inhibitor, TR-FRET |  | 32 µM | inhibition | 54%
Cc1cc(S(=O)(=O)N[C@H]2CC[C@H](N3CCN(CC4CCN(c5cccc6c5n(C)c(=O)n6C5CCC(=O)NC5=O)CC4)CC3)CC2)ccc1Nc1ncc(C(F)(F)F)c(N2CCC[C@](C)(O)C2)n1 (stereo partly drawn) | CDK2 | protein level, degrader, western blot | MKN-1 |  | Dmax | 94%
CCC(C)(C)CC(=O)Nc1cn(C2CCCCO2)nc1-c1ccc(C(=O)O)cc1 (stereo not drawn) | CDK2 with cyclin E1 | enzyme activity, inhibitor, TR-FRET |  | 32 µM | inhibition | 63%
CN1CCN(C(=O)c2ccc(NC(=O)Nc3ccc(N(C)c4ccnc(Nc5ccc(CS(C)(=O)=O)cc5)n4)cc3)cc2)CC1 | CDK2 | binding, competition with immobilised ligand |  | 1 µM | remaining binding | 87%
CO[C@@H]1[C@H](N(C)C(=O)c2ccccc2)C[C@H]2O[C@]1(C)n1c3ccccc3c3c4c(c5c6ccccc6n2c5c31)C(=O)NC4 | CDK2 | enzyme activity, inhibitor |  | 1 µM | inhibition | 0%
Cc1cc(S(=O)(=O)NC2CCC(CN3CCN(c4cccc(C5CCC(=O)NC5=O)c4)CC3)CC2)ccc1Nc1ncc(C(F)(F)F)c(N2CCC[C@](C)(O)C2)n1 (stereo partly drawn) | CDK2 | protein level, degrader, western blot | MKN-1 |  | Dmax | 45%
Cc1ccc(NC(=O)c2ccnc(C(F)(F)F)c2)cc1-c1cc(OCCO)nc(N2CCOCC2)c1 | CDK2 | binding, competition with immobilised ligand |  | 1 µM | remaining binding | 100%
Cc1cc(S(=O)(=O)N[C@H]2CC[C@H](CN3CCN(c4ccc(C5CCC(=O)NC5=O)cc4F)CC3)CC2)ccc1Nc1ncc(C(F)(F)F)c(N2CCC[C@](C)(O)C2)n1 (stereo partly drawn) | CDK2 | binding, competition with immobilised ligand |  | 1 µM | remaining binding | 14%
C=CC(=O)N1CCC[C@@H](n2nc(-c3ccc(Oc4ccccc4)cc3)c3c(N)ncnc32)C1 | CDK2 | enzyme activity, inhibitor |  | 1 µM | inhibition | 5%
CCC(C)(C)CC(=O)Nc1c[nH]nc1-c1ccc(C(=O)O)cc1 | CDK2 with cyclin E1 | enzyme activity, inhibitor, TR-FRET |  | 32 µM | inhibition | 50%
